# High-throughput results (PubChem BioAssay)
# Only some compounds are listed: those with a hit (about 9.6% of all), similar ones and a draw of the others.
# PTEN del growth – growth suppressors of cells with PTEN tumor suppressor deletion; HCT116 PTEN-null viability, CellTiter-Glo, 60 h; stronger effect = lower value; viability, % at 10 µM; 140,000 tested, 1.2% active; AID 827;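 active means viability at or below a set limit, 4 SD under the median of all tested compounds, cut at about 3.7% in these data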;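 further: PTEN knockout HCT116 line with beta catenin targeted HCT116 as companion control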
# PMI act hi M6P – activators of human phosphomannose isomerase at near-saturating mannose 6-phosphate; P34949; coupled PMI enzyme assay, resazurin fluorescence, 20 min; stronger effect = higher value; 1 = untreated enzyme, 0 = substrate-free blank; activation factor at 20 µM; 190,000 tested, 0.34% active;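 active means activation factor of 2 or more at 20 µM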
# Target sequence (P34949 whole entry, looked up): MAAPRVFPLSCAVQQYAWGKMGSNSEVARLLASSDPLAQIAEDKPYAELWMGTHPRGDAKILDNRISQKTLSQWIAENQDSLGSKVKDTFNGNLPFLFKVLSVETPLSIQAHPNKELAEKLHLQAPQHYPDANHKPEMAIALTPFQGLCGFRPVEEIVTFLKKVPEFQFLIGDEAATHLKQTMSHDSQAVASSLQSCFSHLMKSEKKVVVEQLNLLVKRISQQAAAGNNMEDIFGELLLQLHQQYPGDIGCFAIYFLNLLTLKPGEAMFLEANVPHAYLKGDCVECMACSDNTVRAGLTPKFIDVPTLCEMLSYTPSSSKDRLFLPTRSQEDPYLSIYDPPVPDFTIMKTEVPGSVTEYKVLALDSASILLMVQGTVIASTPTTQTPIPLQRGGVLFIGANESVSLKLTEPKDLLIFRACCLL
#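 Material: human phosphomannose isomerase with PGI, G6PDH, diaphorase coupling enzymes / Reagent: Man-6-P substrate 1.0 mM / Dosing: single compound dose of 20 µM, 1% DMSO final / Incubation: enzyme reaction with compound 20 min at room temperature / Signal: resorufin fluorescence (Ex 544/Em 590 nm) from resazurin via diaphorase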
# Lmaj promast – reduces viability of Leishmania major promastigotes. resazurin fluorescence viability. inhibition, % at 10 µM. 200,000 tested, 9% active. AID 1063; in the data active means inhibition above about 50%;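 further: promastigotes grown with compound for 44 hours at 28 °C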
# bCat KO growth – beta-catenin-lacking colon tumor cell growth suppression | 140,000 tested, 1.5% active | HCT116 beta-catenin knockout viability, CellTiter-Glo, 60 h; stronger effect = lower value | viability, % at 10 µM;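 active means viability at or under a set limit, the compound median less 4 SD, cut at about 6% in these data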;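 further: 0% = Hyamine 1622 control at 20 µM and 100% = untreated cell control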
# PMI act – increases human mannose-6-phosphate isomerase activity | P34949 | purified human PMI, coupled resazurin fluorescence, 20 min; stronger effect = higher value; 1 = vehicle control, 0 substrate-free wells | activation factor at 20 µM | 190,000 tested, 0.005% active | AID 1214;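 active means activation factor of 2 or more at 20 µM, relative to plate controls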
# Active calls of the source: *; · = not tested or not shown.
SMILES,PTEN del growth,PMI act hi M6P,Lmaj promast,bCat KO growth,PMI act
CCCN(CC1CC1)S(=O)(=O)c1ccc(-n2cnnn2)c(OC)c1,101.8,1.2,-3.2,89.3,1.1
COCC(=O)OCC(=O)Nc1ccccc1-c1ccccc1,·,0.9,8.1,·,0.9
CN(C)c1nc2ccccc2c(N)c1-c1ccccc1,37.1,0.9,95.9*,23.3,0.9
COc1ccc(C(=O)Nc2c3c(nn2-c2cccc(Cl)c2)CS(=O)C3)cc1 (stereo unspecified),84.7,1,97.6*,89.7,1
C=CCNC(=S)Nc1sc2c(c1C#N)CCCC2,·,1,57.9*,·,1
O=[N+]([O-])c1ccccc1S(=O)(=O)N1CCN(CC2CC=CCC2)CC1 (stereo unspecified),·,0.9,-3.8,·,1
COc1ccc([N+](=O)[O-])cc1COc1cc(C)cc2oc(=O)cc(-c3ccccc3)c12,33.8,0.4,98.7*,27.5,1.1
S=c1[nH]nc(COc2ccc(Cl)cc2)n1Cc1ccco1,·,1,2.1,·,1
COc1ccc(-c2c(C)[nH]n3c(=O)c(Cc4ccccc4)c(C)nc23)cc1,16.8,1,81.0*,21.4,0.9
CCC(C)(c1nnnn1-c1c(C)cccc1C)N(N=O)c1cccc(C(F)(F)F)c1 (stereo unspecified),60.6,0.9,100.0*,57.8,0.8
CC(=O)c1cccc(NC(=O)C(=O)Nc2cccc3ccccc23)c1,·,1.1,-5.9,·,1
Cc1noc2ncnc(Sc3ccc(Cl)cc3)c12,83.2,1.1,44.3,83.0,1
COc1ccc(C(=O)NCc2ccc(-n3cccc3)cc2)cc1OC,·,0.9,2.9,·,0.9
Cc1ccccc1C(=O)N(Cc1nc2ccccc2c(=O)[nH]1)C1CCCC1,·,0.9,2.5,·,0.9
Cc1ccc(Nc2c([N+](=O)[O-])ccc3c2=NC2(CCCCC2)N=3)cc1,71.7,0.5,50.5*,73.2,0.7
COc1ccc(C2c3[nH]c4ccccc4c3CCN2Cc2cccn2-c2ncccn2)cc1C (stereo unspecified),·,0.9,70.7*,·,1
CCC(Sc1nnc(C)s1)C(=O)Nc1nccs1 (stereo unspecified),105.3,0.9,-7.7,93.8,0.9
Cc1ccc(NC(=S)N(CCCN2CCCC2)Cc2cccn2Cc2ccc(Cl)cc2)cc1C,·,0.9,100.5*,·,0.9
COc1cc(CNCCc2c[nH]c3ccccc23)ccc1OCc1ccccc1F,1.6*,0.9,98.2*,1.4*,0.9
Oc1c(N=NC(=S)Nc2ccccc2F)c2ccccc2n1Cc1ccc(Cl)cc1,·,1,95.7*,·,1
Cn1c(=O)c2c(SCC(=O)N3CCCc4ccccc43)nc(C3CC3)nc2n(C)c1=O,30.2,0.8,61.3*,37.2,0.9
CCCCN(CC)S(=O)(=O)c1ccc(C(=O)Nc2nnc(COC)o2)cc1,63.4,1,2.2,55.1,1.1
Cc1cc(Cl)c(S(=O)(=O)N2CCCC2)cc1OCC(N)=O,·,1,4.2,·,1.1
COc1ccc(C2(O)CCN(CC(=O)Nc3nc(-c4ccccc4)cs3)CC2)cc1,·,0.8,3.9,·,0.7
COc1ccccc1NC(=S)N(CCN1CCOCC1)Cc1ccccc1F,·,0.9,5.6,·,0.9
SMILES,PTEN del growth,PMI act hi M6P,Lmaj promast,bCat KO growth,PMI act
COc1cc(S(=O)(=O)N(Cc2cccs2)CC2CCCO2)ccc1-n1cnnn1 (stereo unspecified),103.0,1,55.5*,92.2,1
Cc1noc2nc(-c3cccs3)cc(-c3nnc4n3CCCCC4)c12,·,0.9,·,·,1
Cc1ccc(C)c(SCC(=O)NC(=O)NCc2ccccc2)c1,94.8,0.9,-3.0,95.5,0.9
CC(/C=C/c1ccc(OCc2ccccc2)cc1)=N\O,85.3,1,83.2*,72.3,1.1
C1CC(CN2CCOCC2)CN(Cc2nc(CC3CC3)no2)C1 (stereo unspecified),·,1,-1.9,·,1
COc1ccc(CCN2CCC(Nc3nc4ccccc4n3Cc3ccc(F)cc3)CC2)cc1,1.2*,1,100.4*,1.0*,0.9
CCCCCCCCCC[n+]1cccc(C(=O)N(CC)CC)c1,84.3,1,90.5*,91.0,0.8
Cc1ccc(NC(=O)CSc2nnc(-c3cccs3)o2)cc1S(=O)(=O)N(C)C,·,1,-3.6,·,1
Cc1cccc2cc(CN(C(=O)c3cnccn3)C3CCCCC3)c(Cl)nc12,85.6,0.8,36.1,85.6,0.9
CC(C(=O)OCC(=O)Nc1cccc(S(=O)(=O)N(C)C)c1)N1C(=O)c2ccccc2C1=O (stereo unspecified),·,1,-0.7,·,1
COc1cc(CNCCc2ccccc2)ccc1OCc1ccc(Cl)nc1,75.0,1,100.5*,60.9,0.9
Cc1cc(N/N=C/c2ccc(Cl)cc2Cl)nc(NCc2ccccc2)n1,4.3,0.9,62.2*,7.7,0.8
CC1(C)CC(N=c2cc(-c3ccccc3)oc3ccc(Cl)cc23)CC(C)(C)N1,·,0.8,100.6*,·,0.9
CCOc1cc(/C=C/c2ccc3cccc([N+](=O)[O-])c3n2)ccc1OCC(=O)N(C)C,·,0.9,-0.8,·,1.1
N#CC1=C(N)OC2=C(C(=O)CC(c3ccco3)C2)C1c1ccc(OCc2c(F)cccc2Cl)cc1 (stereo unspecified),93.1,0.9,10.7,105.3,0.9
CC1CCN(CCCn2c(=S)[nH]c3ccccc3c2=O)CC1,91.9,1.1,99.8*,102.1,1.1
CCN1/C(=C\C(=S)Nc2ccccc2)Sc2ccccc21,·,·,-1.4,·,·
CN(C)c1ccc(C(=O)/C=C/c2ccccc2)cc1,·,1,-1.8,·,1.1
O=c1[nH]c2ccccc2n1CCCN1CCN(C(c2ccccc2)c2ccccc2)CC1,9.4,1,23.0,5.6*,0.8
CC1=C(NCCc2ccccc2)CCC1=O,96.4,1,63.8*,92.6,1
COc1ccc(C(CC(=O)NC(C)(C)C)n2cccc2)cc1 (stereo unspecified),95.5,0.9,22.7,93.5,0.9
COc1cc2c(cc1NC(=O)CSc1nnc(Cc3cccs3)n1C)oc1ccccc12,95.1,0.8,18.9,87.2,0.8
C(=C\c1ccccc1)/CSc1nnc(-c2cnccn2)n1Cc1ccco1,66.8,1.1,99.6*,60.6,1.1
Fc1ccc(C(c2nnnn2CCc2ccccc2)N2CCCc3ccccc32)cc1 (stereo unspecified),33.2,0.9,76.4*,39.9,0.8
COc1cc2cc(CN(Cc3cccs3)C(=S)Nc3ccccc3)c(=O)[nH]c2cc1OC,70.1,0.9,81.3*,78.0,0.8
SMILES,PTEN del growth,PMI act hi M6P,Lmaj promast,bCat KO growth,PMI act
COc1cccc(CNC23CC4CC(CC(C4)C2)C3)c1OCc1ccccc1,·,0.9,91.6*,·,0.9
COC(=O)/C(=C\c1ccc2c(c1)c1ccccc1n2C)NC(=O)c1ccccc1,65.9,1,63.3*,75.7,0.8
Nc1c(C(=O)Nc2ccc(Cl)c(Cl)c2)sc2nc(-c3cccnc3)ccc12,97.3,1,58.9*,95.9,0.9
N#C/C(=C\c1c(N2CCCCC2)nc2ccccn2c1=O)C(=O)NCc1ccco1,88.5,0.9,82.9*,96.5,0.9
CCn1c(SCC(=O)Nc2cccnc2Cl)nnc1-c1ccccc1,99.0,1,-5.1,105.7,1
CCCCN(C)S(=O)(=O)c1ccc(C(=O)Nc2nnc(-c3cccs3)o2)cc1,13.3,1,99.3*,15.1,1
